Laboratory results as given in ChEMBL document CHEMBL4765448, “Multiple biological active 4-aminopyrazoles containing trifluoromethyl and their 4-nitroso-precursors: Synthesis and evaluation” (Eur J Med Chem, 2020).
Values after ≈ are worked out from the molar mass of the structure shown. Active and inactive are the calls of the source. The rule behind the calls is not given here.

Key:
[1] = Acute toxicity in mouse at 150 mg/kg, ip administered as single dose; type: organism-based; conditions: in vivo
In short: (§1)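 Mice, single intraperitoneal dose, following OECD Guideline for testing of chemicals; three mice per dose level; doses tested 10–300 mg/kg. Read-out is the number of survivors out of 3, used to estimate the expected LD50 range.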

Rattus norvegicus [2] = assay: Analgesic activity in rat assessed as prolongation of latency period at 15 mg/kg, ip measured after 1 hr by hot-plate test relative to control; type: functional
In short: (§2)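 Hot-plate test in rats. Compounds were given by intraperitoneal injection. Latency was read at 1 h and, for some compounds, also at 2 h after dosing. Results are expressed as % prolongation of the latent period versus vehicle-treated control. Significance was given as p-values.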

Rattus norvegicus [3] = assay: Analgesic activity in rat assessed as prolongation of latency period at 15 mg/kg, ip measured after 2 hrs by hot-plate test relative to control; type: functional; in short: as §2
Erythrocyte [4] = assay: Antioxidant activity in human erythrocytes assessed as protection against AAPH-induced hemolysis at 400 uM preincubated for 20 mins followed by AAPH addition and measured after 2 hrs by spectrophotometric method relative to control; type: functional; conditions: time 140 min, 2.333 h
In short: (§3)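 Erythrocyte hemolysis assay with AAPH as the free-radical initiator, testing 50 and 400 µM. Results are expressed as relative protection of membranes against oxidative damage, each the mean of two independent experiments.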

[5] = Antioxidant activity assessed as AAPH scavenging activity by measuring residual fluorescence at 10 uM measured at 1 min interval for 30 mins by ORAC fluorescein assay relative to control; type: functional
In short: (§4)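 ORAC-FL assay with fluorescein as the probe and AAPH as the peroxyl radical generator. The loss of fluorescence over time was followed, and the result is given as % fluorescence restored at 10 and 50 µM. Each value is the mean of two independent experiments.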

Erythrocyte [6] = assay: Antioxidant activity in human erythrocytes assessed as protection against AAPH-induced hemolysis at 50 uM preincubated for 20 mins followed by AAPH addition and measured after 2 hrs by spectrophotometric method relative to control; type: functional; conditions: time 140 min, 2.333 h; in short: as §3
Rattus norvegicus [7] = assay: Antiinflammatory activity in rat model of carrageenan-induced paw edema assessed as inhibition of hind paw swelling at 15 mg/kg, ip measured after 5 hrs; type: functional, organism-based
[8] = Antioxidant activity assessed as AAPH scavenging activity by measuring residual fluorescence at 50 uM measured at 1 min interval for 30 mins by ORAC fluorescein assay relative to control; type: functional; in short: as §4
[9] = Antioxidant activity assessed as trolox equivalent of ABTS radical scavenging activity measured after 1 hr by UV-vis spectrophotometric method; type: functional
In short: (§5)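 ABTS cation-radical decolorization was read spectrophotometrically as the fall in absorbance after 1 h. Trolox was the reference. TEAC was taken as the ratio of concentration-response slopes, test/Trolox, and IC50 was also derived. Data are mean ± SEM, n = 3.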

[10] = Acute toxicity in mouse at 10 mg/kg, ip administered as single dose; type: organism-based; conditions: in vivo; in short: as §1
[11] = Acute toxicity in mouse at 75 mg/kg, ip administered as single dose; type: organism-based; conditions: in vivo; in short: as §1
[12] = Antioxidant activity assessed as ABTS radical scavenging activity measured after 1 hr by UV-vis spectrophotometric method; type: functional; in short: as §5
[13] = Drug metabolism assessed as nitric oxide release in absence of rat plasma by Griess reagent based assay; type: cell-free
[14] = Acute toxicity in mouse at 300 mg/kg, ip administered as single dose; type: organism-based; conditions: in vivo; in short: as §1
Rattus norvegicus [15] = assay: Antiinflammatory activity in rat model of carrageenan-induced paw edema assessed as inhibition of hind paw swelling at 15 mg/kg, ip measured after 1 hr relative to control; type: functional
Rattus norvegicus [16] = assay: Antiinflammatory activity in rat model of carrageenan-induced paw edema assessed as inhibition of hind paw swelling at 15 mg/kg, ip measured after 3 hrs relative to control; type: functional
[17] = Acute toxicity in ip dosed mouse administered as single dose; type: organism-based; conditions: in vivo; in short: as §1
[18] = system: Mycobacterium tuberculosis; assay: Antitubercular activity against Mycobacterium tuberculosis H37Rv; type: functional
In short: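 Mycobacterium tuberculosis strain H37Rv; minimum inhibitory concentration (MIC) taken as the lowest level needed to inhibit bacterial growth; isoniazid and pyrazinamide served as reference drugs.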

Streptococcus pyogenes = assay: Antibacterial activity against Streptococcus pyogenes; type: functional
Microsporum canis = assay: Antifungal activity against Microsporum canis; type: functional
Trichophyton rubrum = assay: Antifungal activity against Trichophyton rubrum; type: functional
Escherichia coli = assay: Antibacterial activity against Escherichia coli; type: functional
Pseudomonas aeruginosa = assay: Antibacterial activity against Pseudomonas aeruginosa; type: functional
Trichophyton tonsurans = assay: Antifungal activity against Trichophyton tonsurans; type: functional
Candida albicans = assay: Antifungal activity against Candida albicans; type: functional
Epidermophyton floccosum = assay: Antifungal activity against Epidermophyton floccosum; type: functional
Klebsiella pneumoniae = assay: Antibacterial activity against Klebsiella pneumoniae; type: functional
Proteus vulgaris = assay: Antibacterial activity against Proteus vulgaris; type: functional
Neisseria gonorrhoeae = assay: Antibacterial activity against Neisseria gonorrhoeae; type: functional
Shigella flexneri = assay: Antibacterial activity against Shigella flexneri; type: functional
Staphylococcus aureus = assay: Antibacterial activity against Staphylococcus aureus; type: functional
Citrobacter braakii = assay: Antibacterial activity against Citrobacter braakii; type: functional
Serratia marcescens = assay: Antibacterial activity against Serratia marcescens; type: functional
[19] = system: Trichophyton interdigitale; assay: Antifungal activity against Trichophyton mentagrophytes var. interdigitale; type: functional
Nannizzia gypsea = assay: Antifungal activity against Trichophyton gypseum; type: functional
[20] = Drug metabolism assessed as nitric oxide release in presence of rat plasma by Griess reagent based assay; type: cell-free

SMILES	Activity [1]	Activity (Rattus norvegicus [2])	Activity (Rattus norvegicus [3])	fold change (FC) (Erythrocyte [4])	Activity [5] [%]	fold change (FC) (Erythrocyte [6])	Activity (Rattus norvegicus [7])	Activity [8] [%]	Activity [9] [equiv]	IC50 [12] [µM]	Drug metabolism [13]	other results
Cc1ccc(-c2[nH]nc(C(F)(F)F)c2N=O)cc1	Non-Toxic	inactive	inactive	1.03	-60	1.03	Active	-99.8	0.02	–	–	–
Nc1c(C(F)(F)F)n[nH]c1-c1cccs1	–	–	–	0.01	–	1.11	–	–	–	17.6	–	Activity [10]: Non-Toxic; Activity [11]: Toxic
O=[N+]([O-])O[C@H]1CO[C@H]2[C@@H]1OC[C@H]2O[N+](=O)[O-]	–	–	–	–	–	–	–	–	–	–	Metabolite detected	–
CS(=O)(=O)c1ccc(N2N=C(c3ccccc3)/C(=N\O)C2(O)C(F)(F)F)cc1 (configuration not stated)	–	53.7%	44.3%	1.14	30.6	1.03	Active	49.1	0.16	169	–	Activity [14]: Non-Toxic; inhibition (Rattus norvegicus [15]): inactive; inhibition (Rattus norvegicus [16]): inactive; LD50 [17]: > 300 mg/kg
Nc1c(C(F)(F)F)n[nH]c1-c1ccccc1	Non-Toxic	56.7%	66.7%	0.02	–	1.1	–	–	–	14.1	–	–
Cn1nc(C(F)(F)F)c(N=O)c1-c1cccs1	–	29.8%	43.8%	–	–	–	Active	–	–	–	Metabolite not detected	MIC [18]: 12.5 mg/L (≈ 47.9 µM); MIC (Streptococcus pyogenes): > 500 mg/L; MIC (Microsporum canis): 25 mg/L (≈ 95.7 µM); MIC (Trichophyton rubrum): 12.5 mg/L (≈ 47.9 µM); MIC (Escherichia coli): 500 mg/L (≈ 1910 µM); MIC (Pseudomonas aeruginosa): > 500 mg/L; MIC (Trichophyton tonsurans): 50 mg/L (≈ 191 µM); MIC (Candida albicans): 25 mg/L (≈ 95.7 µM); MIC (Epidermophyton floccosum): 50 mg/L (≈ 191 µM); MIC (Klebsiella pneumoniae): > 500 mg/L; MIC (Proteus vulgaris): > 500 mg/L; MIC (Neisseria gonorrhoeae): 500 mg/L (≈ 1910 µM); MIC (Shigella flexneri): > 500 mg/L; MIC (Staphylococcus aureus): > 500 mg/L; MIC (Citrobacter braakii): > 500 mg/L; MIC (Serratia marcescens): > 500 mg/L; MIC [19]: 25 mg/L (≈ 95.7 µM); MIC (Nannizzia gypsea): 50 mg/L (≈ 191 µM); Drug metabolism [20]: Metabolite detected
